Compound activity deposited in PubChem BioAssay by Broad Institute.
IDH1 mut inh: IDH1 R132H (human) inhibition | O75874 | actives 0.18% (n = 70,000) | inhibition, % at 10 µM | AID 624101 | IDH1 R132H reductase, diaphorase/resazurin fluorescence, 60 min; in the data active means inhibition above about 34%; inconclusive means no clear call, values can overlap the other calls; inactive means below about 11%
Target sequence (O75874 whole entry R132H): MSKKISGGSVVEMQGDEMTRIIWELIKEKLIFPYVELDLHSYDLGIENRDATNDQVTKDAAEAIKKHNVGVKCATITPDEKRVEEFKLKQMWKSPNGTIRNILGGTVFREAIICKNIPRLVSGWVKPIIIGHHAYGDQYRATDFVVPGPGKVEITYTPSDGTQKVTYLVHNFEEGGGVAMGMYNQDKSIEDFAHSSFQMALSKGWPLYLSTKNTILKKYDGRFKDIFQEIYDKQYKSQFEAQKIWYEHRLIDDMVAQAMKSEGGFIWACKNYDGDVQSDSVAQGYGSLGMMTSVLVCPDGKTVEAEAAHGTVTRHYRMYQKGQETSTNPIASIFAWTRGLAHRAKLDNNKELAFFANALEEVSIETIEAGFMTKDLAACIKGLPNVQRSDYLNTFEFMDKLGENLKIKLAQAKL
KDM4C inh: blocks human GASC-1 (KDM4C) demethylase activity; AID 720574; inhibition, % at 12.5 µM; GST-KDM4C 2-372, H3K9me3 peptide, LANCE TR-FRET; actives 0.15% (n = 96,000);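 active means mean replicate inhibition above about 25%, with at least 55% of replicates also reaching it, limit read from the data, passing the limit was not always enough; inconclusive means only one of those two conditions met; inactive means neither condition met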
Target sequence (Q9H3R0 2-372 limits assumed): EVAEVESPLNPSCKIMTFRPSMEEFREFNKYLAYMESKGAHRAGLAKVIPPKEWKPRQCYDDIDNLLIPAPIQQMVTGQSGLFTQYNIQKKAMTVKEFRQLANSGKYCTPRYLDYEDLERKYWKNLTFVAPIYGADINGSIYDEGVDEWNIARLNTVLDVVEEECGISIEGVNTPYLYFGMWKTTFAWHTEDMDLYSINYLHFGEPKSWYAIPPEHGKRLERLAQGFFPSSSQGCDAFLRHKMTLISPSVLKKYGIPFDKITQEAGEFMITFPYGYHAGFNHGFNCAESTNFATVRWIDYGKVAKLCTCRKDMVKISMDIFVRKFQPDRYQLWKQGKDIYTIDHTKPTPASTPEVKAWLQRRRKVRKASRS
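Test system: N-terminal GST-fused human GASC-1 (KDM4C) fragment, residues 2-372; quantity: GASC-1 enzyme at 10 nM final in reaction; dosing: single dose; schedule: 30 min demethylation and 1 h detection at room temperature; signal: LANCE TR-FRET, excitation 340 nm, emissions 618 and 671 nm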
Pf Dd2 growth: P. falciparum Dd2 growth inhibition; SYBR Green, 72 h; hits give low values; activity change, % at 10 µM; actives 2.3% (n = 94,000); AID 1159554; in the data active means activity change below about -80%; inconclusive means no clear call, values can overlap the other calls
T cruzi growth-1: blocks T. cruzi growth in NIH3T3 culture; inhibition, % at 8.34 µM; T. cruzi beta-gal in NIH3T3, GalScreen luminescence, 90 h; actives 5.9% (n = 77,000);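 active means mean inhibition above about 93%, with at least 55% of replicates each passing it, limit read from the data, passing the limit was not always enough; inconclusive means only one of those two conditions holds; inactive means neither condition holds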
T cruzi growth-2: inhibitors of T. cruzi proliferation | T. cruzi beta-gal in NIH3T3, GalScreen luminescence, 90 h | inhibition, % at 8.35 µM | actives 72% (n = 5,600) | AID 651739 | shares compounds with T cruzi growth-1;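 active means mean replicate inhibition above about 95% and at least 55% of replicates individually reaching it, limit read from the data; inconclusive means only one of the two criteria is met; inactive means neither criterion is met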
T cruzi growth-3: Trypanosoma cruzi proliferation inhibition; T. cruzi beta-gal in NIH3T3, GalScreen luminescence, 90 h; actives 21% (n = 5,600); inhibition, % at 2.09 µM; shares compounds with T cruzi growth-1;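 active means mean inhibition above about 95%, with at least 55% of replicates also reaching it, limit read from the data; inconclusive means meets just one of the two conditions; inactive means meets neither condition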
NIH3T3 tox: kills mouse NIH/3T3 fibroblasts. actives 14% (n = 5,600). NIH/3T3 viability, CellTiter-Glo ATP luminescence, 90 h. cytotoxicity (signal decrease), % at 8.35 µM. shares compounds with T cruzi growth-1;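 active means mean signal decrease across replicates above about 35% based on untreated-well scatter, with enough replicates individually passing, limit read from the data; inconclusive means no rule stated though some were filed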
3T3 cytotox 2: NIH/3T3 (mouse) viability loss. AID 651744. inhibition, % at 24.9 µM. actives 56% (n = 5,600). shares compounds with T cruzi growth-1. NIH/3T3 viability, CellTiter-Glo ATP luminescence, 90 h;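 active means mean loss of cell viability signal at or above a set limit, and enough replicates individually reaching it; inconclusive means meets only the mean limit or only the replicate share; inactive means meets neither condition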
Large screens that a line does not name were inactive (follow-up assays come after a bar, where shown). Sampled rows, rich in hits. Any-hit rate of the full collection: about 5.8%.

Cc1cccc(S(=O)(=O)N2CCCCN3[C@H](CO)[C@H](c4ccc(C#C[C@H](C)O)cc4)[C@@H]3C2)c1	none (no result: IDH1 mut inh)
COc1ccccc1C#Cc1ccc2c(c1)O[C@@H](CN(C)Cc1cccnc1)[C@@H](C)CN([C@@H](C)CO)S2(=O)=O	none (no result: T cruzi growth-1)
COc1ccc2c3c(n(C)c2c1)[C@H](CO)N(CC1CCCC1)CC31CCN(Cc2nccs2)CC1	none (no result: IDH1 mut inh, T cruzi growth-1)
CCCNC(=O)C[C@H]1C[C@H]2c3cc(NC(=O)C4CCC4)ccc3O[C@H]2[C@H](CO)O1	none
COCC(=O)N1CCCCN2[C@@H](CO)[C@@H](c3ccc(-c4ccc(OC)cc4)cc3)[C@@H]2C1	T cruzi growth-1 103.1 (no result: IDH1 mut inh) | T cruzi growth-2 inactive | T cruzi growth-3 inactive | NIH3T3 tox inactive | 3T3 cytotox 2 inactive
COc1cccc(C(=O)Nc2ccc3c(c2)C(=O)N(C)[C@H]2CC[C@H](CC(=O)NCc4ccc(F)cc4)O[C@H]2CO3)c1	none (no result: IDH1 mut inh)
C[C@H](CO)N1C[C@H](C)[C@@H](CN(C)Cc2ccccc2)Oc2cc(/C=C/c3ccccc3)ccc2S1(=O)=O	none
C[C@@H]1CCCCO[C@@H](CN(C)Cc2ccc(C(F)(F)F)cc2)[C@H](C)CN([C@@H](C)CO)C(=O)c2cc(N(C)C)ccc2O1	none
O=C(CC1CC1)N1CC[C@@H]2[C@H]1c1cc(-c3ccc(F)cc3)ccc1N[C@@H]2CO	T cruzi growth-1 102.9 (no result: IDH1 mut inh) | T cruzi growth-2 102.4 | T cruzi growth-3 101.0 | NIH3T3 tox inactive | 3T3 cytotox 2 82.1
O=C(c1cccnc1)N1CC(=O)N2[C@H](C1)[C@H](c1ccc(-c3cccnc3)cc1)[C@@H]2CO	none (no result: IDH1 mut inh, T cruzi growth-1)
Cc1ccccc1S(=O)(=O)N1[C@H](C#N)[C@H](c2ccc(-c3ccccc3)cc2)[C@H]1CO	T cruzi growth-1 103 (no result: IDH1 mut inh) | T cruzi growth-2 98 | T cruzi growth-3 inactive | NIH3T3 tox 41 | 3T3 cytotox 2 47
Cc1cccc(S(=O)(=O)N2CCCCN3[C@H](C2)[C@H](c2ccc(C#CC4CC4)cc2)[C@@H]3CO)c1	T cruzi growth-1 108 (no result: IDH1 mut inh) | T cruzi growth-2 109 | T cruzi growth-3 98 | NIH3T3 tox inactive | 3T3 cytotox 2 65
CCC(=O)N1CCCCN2[C@@H](CO)[C@@H](c3ccc(-c4cccnc4)cc3)[C@@H]2C1	T cruzi growth-1 96 (no result: IDH1 mut inh) | T cruzi growth-2 inactive | T cruzi growth-3 inactive | NIH3T3 tox inactive | 3T3 cytotox 2 inactive
C[C@H]1CCCCO[C@@H](CN(C)C(=O)NC2CCCCC2)[C@@H](C)CN([C@@H](C)CO)C(=O)c2cc(NC(=O)Nc3ccc(F)cc3)ccc2O1	T cruzi growth-1 108.9 (no result: IDH1 mut inh) | T cruzi growth-2 115.0 | T cruzi growth-3 inactive | NIH3T3 tox inactive | 3T3 cytotox 2 inactive
C[C@@H]1CCCCO[C@@H](CN(C)Cc2ccc(C(F)(F)F)cc2)[C@@H](C)CN([C@@H](C)CO)C(=O)c2cc(N(C)C)ccc2O1	T cruzi growth-1 96.7 (no result: IDH1 mut inh) | T cruzi growth-2 103.5 | T cruzi growth-3 inactive | NIH3T3 tox inactive | 3T3 cytotox 2 28.4
Cc1cccc(S(=O)(=O)N2CCCCN3[C@H](C2)[C@@H](c2ccc(C#CC(C)C)cc2)[C@@H]3CO)c1	T cruzi growth-1 inconclusive (no result: IDH1 mut inh) | T cruzi growth-2 101.4 | T cruzi growth-3 112.4 | NIH3T3 tox 46.6 | 3T3 cytotox 2 98.4
COc1ccc2c3c(n(C)c2c1)[C@H](CO)N(C(=O)C1CCC1)CC31CCN(C)CC1	none (no result: IDH1 mut inh, T cruzi growth-1)
C[C@H]1CN([C@@H](C)CO)S(=O)(=O)c2ccc(-c3ccccc3)cc2O[C@@H]1CN(C)C(=O)Nc1ccccc1F	none
Cc1cc(C)c(OCC(=O)Nc2cccc(NC(=O)c3ccco3)c2)c(Br)c1	none (no result: KDM4C inh, Pf Dd2 growth, T cruzi growth-1)
C[C@@H]1CN([C@H](C)CO)C(=O)c2cc(NS(=O)(=O)c3ccc(F)cc3)ccc2O[C@@H](C)CCCCO[C@H]1CN(C)Cc1ccc2c(c1)OCO2	T cruzi growth-1 111.8 | T cruzi growth-2 106.4 | T cruzi growth-3 inactive | NIH3T3 tox inactive | 3T3 cytotox 2 103.8
N#C[C@@H]1[C@H](c2ccc(C#CCC3CCCC3)cc2)[C@H](CO)N1C(=O)c1ccccn1	Pf Dd2 growth inconclusive (no result: IDH1 mut inh)
C[C@@H]1CN([C@H](C)CO)C(=O)c2cccc(NC(=O)C3CCOCC3)c2O[C@@H]1CN(C)Cc1ccc(Cl)c(Cl)c1	none
C[C@H](CO)N1C[C@H](C)[C@H](CN(C)S(=O)(=O)c2ccc(Cl)cc2)OCCCC[C@H](C)Oc2ccc(NS(=O)(=O)c3ccc(F)cc3)cc2C1=O	none
C[C@@H]1CN([C@@H](C)CO)S(=O)(=O)c2ccc(-c3ccncc3)cc2O[C@H]1CN(C)C(=O)C1CCC1	T cruzi growth-1 108.1 | T cruzi growth-2 102.8 | T cruzi growth-3 inactive | NIH3T3 tox inactive | 3T3 cytotox 2 45.7
COCC(=O)N1[C@@H](CO)[C@@H]2c3ccccc3N(C(=O)Nc3cc(F)ccc3F)C[C@@H]21	none (no result: IDH1 mut inh)
CC(C)c1cc(/C=C(\C#N)C(=O)NCCCc2ccccc2)cc(C(C)C)c1O	none (no result: KDM4C inh, Pf Dd2 growth, T cruzi growth-1)
CC(=O)Nc1ccc(S(=O)(=O)N(C)CC(=O)O)cc1	none (no result: KDM4C inh, Pf Dd2 growth, T cruzi growth-1)
COc1cccc(-c2ccc([C@H]3[C@@H](CO)N4CCCCN(C(=O)c5ccc(F)cc5)C[C@H]34)cc2)c1	T cruzi growth-1 108 (no result: IDH1 mut inh) | T cruzi growth-2 108 | T cruzi growth-3 inactive | NIH3T3 tox inactive | 3T3 cytotox 2 104
COc1ccccc1C#Cc1ccc([C@H]2[C@@H](CO)N3CCCCN(C(=O)C4CCCC4)C[C@@H]23)cc1	T cruzi growth-1 118 (no result: IDH1 mut inh, KDM4C inh) | T cruzi growth-2 101 | T cruzi growth-3 105 | NIH3T3 tox inconclusive | 3T3 cytotox 2 71
COc1ccccc1C#Cc1ccc2c(c1)O[C@@H](CN(C)Cc1ccccc1)[C@@H](C)CN([C@H](C)CO)S2(=O)=O	T cruzi growth-1 122 | T cruzi growth-2 107 | T cruzi growth-3 113 | NIH3T3 tox inactive | 3T3 cytotox 2 inactive
O=C(C1CCCC1)N1CCCCN2[C@H](C1)[C@@H](c1ccc(C#CC3(O)CCCC3)cc1)[C@@H]2CO	none (no result: IDH1 mut inh, KDM4C inh)
C[C@@H]1CN([C@@H](C)CO)C(=O)c2cccc(NS(=O)(=O)c3ccccc3)c2O[C@H]1CN(C)S(=O)(=O)c1ccccc1	none
O=C(Nc1ccc(F)cc1)N1CCCCN2[C@H](CO)[C@H](c3ccc(-c4cccc(F)c4)cc3)[C@H]2C1	none (no result: IDH1 mut inh)
O=C(C1CCC1)N1CC[C@@H]2[C@H]1c1cc(-c3cccc(F)c3)ccc1N[C@@H]2CO	T cruzi growth-1 101 (no result: IDH1 mut inh) | T cruzi growth-2 105 | T cruzi growth-3 109 | NIH3T3 tox inactive | 3T3 cytotox 2 74
Cc1ccc(S(=O)(=O)N[C@H]2C=C[C@H](CC(=O)NCc3ccccc3F)O[C@@H]2CO)cc1	none
